Calls of active or inactive are those of the source. The calls are words filed in the database; no cut-off is given here.
Assays:
[1] = biological target: Calcium/calmodulin-dependent protein kinase type II subunit alpha (Homo sapiens, UniProt Q9UQM7); test: Inhibition of CamK2a (unknown origin)
CDK6/cyclin D3 = CDK6/cyclin D3 (Homo sapiens, UniProt Q00534); test: Inhibition of CDK6/cyclinD3 (unknown origin); type: protein-complex assay
Casein kinase I = test: Inhibition of CK1 (unknown origin); type: protein assay, Homo sapiens
[2] = biological target: Mitogen-activated protein kinase 3 (Homo sapiens, UniProt P27361); test: Inhibition of ERK1 (unknown origin)
[3] = biological target: Mitogen-activated protein kinase 1 (Homo sapiens, UniProt P28482); test: Inhibition of ERK2 (unknown origin)
[4] = biological target: Vascular endothelial growth factor receptor 1 (Homo sapiens, UniProt P17948); test: Inhibition of Flt1 (unknown origin)
[5] = biological target: G protein-coupled receptor kinase 5 (Homo sapiens, UniProt P34947); test: Inhibition of GRK5 (unknown origin)
[6] = biological target: Tyrosine-protein kinase HCK (Homo sapiens, UniProt P08631); test: Inhibition of Hck (unknown origin)
[7] = biological target: Interleukin-1 receptor-associated kinase 1 (Homo sapiens, UniProt P51617); test: Inhibition of IRAK1 (unknown origin)
[8] = biological target: Serine/threonine-protein kinase Nek7 (Homo sapiens, UniProt Q8TDX7); test: Inhibition of NEK7 (unknown origin)
[9] = biological target: Mitogen-activated protein kinase 14 (Homo sapiens, UniProt Q16539); test: Inhibition of p38alpha (unknown origin)
[10] = biological target: PAS domain-containing serine/threonine-protein kinase (Homo sapiens, UniProt Q96RG2); test: Inhibition of PASK (unknown origin)
[11] = biological target: Macrophage-stimulating protein receptor (Homo sapiens, UniProt Q04912); test: Inhibition of RON (unknown origin)
[12] = biological target: Ribosomal protein S6 kinase alpha-1 (Homo sapiens, UniProt Q15418); test: Inhibition of Rsk1 (unknown origin)
DLD-1 [13] = test: Antitumor activity against human DLD-1 cells harboring KRAS G13D/IDH1 G97D/SMO T640A/APC I1417 mutant xenografted in mouse assessed as tumor growth inhibition at 10 mg/kg, po; type: functional; details: read-out: TGI
In short: (§1)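 Single-agent dose ranging in human tumor xenograft mice at 2.5, 5 or 10 mg/kg oral. Tumor volume was measured by caliper as (L×W×W)/2. %TGI = 100×[1 − AUC(treatment/d)/AUC(vehicle/d)] from the fitted growth curve per dose group, relative to vehicle.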

A2058 [14] = test: Antitumor activity against human A2058 cells harboring BRAF V600E/PTEN L112Q/V175/TP53 V274F mutant xenografted in mouse assessed as tumor growth inhibition at 5 mg/kg, po; type: functional; details: read-out: TGI
In short: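 Mice carrying human tumor xenografts dosed orally once daily for 21 consecutive days. Tumor volume measured by calipers as (L×W×W)/2. %TGI = 100×[1 − AUC(treatment/day)/AUC(vehicle/day)], using the area under the fitted growth curve relative to vehicle.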

[15] = Antitumor activity against human A375.X1 cells harboring BRAF V600E/CDKN2A E61 mutant xenografted in mouse assessed as tumor growth inhibition at 2.5 mg/kg, po; type: functional; details: A375.X1, read-out: TGI; in short: as §1
NCI-H460 = test: Antitumor activity against human NCI-H460 cells harboring KRAS Q61H/PIK3CA E545K/LKB1 Q37/CDKN2A mutant xenografted in mouse assessed as tumor growth inhibition at 10 mg/kg, po; type: functional; details: read-out: TGI
In short: (§2)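 Human tumor xenografts in mice were dosed orally at the indicated mg/kg. Tumor volume was measured with calipers as (L×W×W)/2. %TGI = 100 × [1 − (AUC treatment/d)/(AUC vehicle/d)], using the area under the fitted tumor-growth curve per day for each dose group relative to vehicle.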

MIA PaCa-2 = test: Antitumor activity against human MIA PaCa-2 cells harboring KRAS G12C/NOTCH1 L2458V mutant xenografted in mouse assessed as tumor growth inhibition at 5 mg/kg, po; type: functional; details: read-out: TGI; in short: as §2
CWR22R = test: Antitumor activity against human 22Rv1 cells harboring PIK3CA Q546R/TP53 Q331R mutant xenografted in mouse assessed as tumor growth inhibition at 10 mg/kg, po; type: functional; details: read-out: TGI
NCI-H69 = test: Antitumor activity against human NCI-H69 cells harboring RBI E748/PK3CA G106_R108/TP53 E171 mutant xenografted in mouse assessed as tumor growth inhibition at 5 mg/kg, po; type: functional; details: read-out: TGI; in short: as §2
[16] = Antitumor activity against human A375.X1 cells xenografted in mouse assessed as reduction in ERK phosphorylation at 10 mg/kg, po administered for 3 days and measured at 2 to 24 hrs by Western blot analysis; type: functional; set-up: scale not given: the % may be the effect or the level left; details: time 74-96 hrs
In short: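 A375.X1 xenograft mice were dosed orally at 1, 3, 5 or 10 mg/kg once daily for 3 days. Tumors were collected 2, 8 and 24 h after the last dose, pulverized frozen and resolved by 4–12% SDS-PAGE. p-ERK1/2 and t-ERK1/2 were measured by Western blot and quantified by band intensity, relative to vehicle-treated mice (0 h).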

COLO-829 = test: Antiproliferative activity against human COLO-829 cells assessed reduction in cell viability incubated for 4 days in presence of 4-(2-(1H-indazol-4-yl)-6-((4-(methylsulfonyl)piperazin-1-yl)methyl)thieno[3,2-d]pyrimidin-4-yl)morpholine by celltiter-glo assay; type: functional; details: time 4 day
In short: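 4-day CellTiter-Glo viability read-out on melanoma lines, cells exposed to increasing concentrations of each inhibitor alone and in combination.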

A2058 [17] = test: Inhibition of PI3K/MEK signaling pathway in human A2058 cells assessed as decrease in ERK phosphorylation by incubated for 24 hrs by Western blot analysis; type: cell-based
DLD-1 [18] = test: Antitumor activity against human DLD-1 cells xenografted in mouse assessed as tumor growth inhibition at 10 mg/kg, po administered every third day for 21 days; type: functional; details: DLD-1, 504 h, time 21 day, read-out: TGI
In short: (§3)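 Human tumor xenografts in mice. Drugs given orally, as single agents or combined with the PI3K inhibitor. Schedules were daily (QD) or every third day (Q3D) over 21 days. Tumor volume was measured by caliper as (L×W×W)/2. %TGI = 100×[1 − AUC(treatment/d)/AUC(vehicle/d)] from fitted growth curves, with group means. Tumor lysates were immunoblotted for pS6.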

[19] = Antitumor activity against human A375.X1 cells xenografted in mouse assessed as tumor growth inhibition at 15 mg/kg, po administered every third day for 21 days in presence of 4-(2-(1H-indazol-4-yl)-6-((4-(methylsulfonyl)piperazin-1-yl)methyl)thieno[3,2-d]pyrimidin-4-yl)morpholine; type: functional; details: A375.X1, 504 h, time 21 day, read-out: TGI; in short: as §3
888-mel = test: Upregulation of Bim level in human 888-mel cells preincubated with compound for 24 hrs followed by compound washout and measured after 2 hrs by immunoblotting analysis; type: functional, cell-based
A2058 [20] = test: Antitumor activity against human A2058 cells harboring BRAF V600E/PTEN deletion mutant xenografted in mouse assessed as decrease in cyclin D1 level at 15 mg/kg, po administered every third day for 21 days and measured after 72 hrs post dose in presence of 4-(2-(1H-indazol-4-yl)-6-((4-(methylsulfonyl)piperazin-1-yl)methyl)thieno[3,2-d]pyrimidin-4-yl)morpholine by Western blot analysis; type: functional, organism-based; details: time 576.0 hrs

Interleukin-1 receptor-associated kinase 1, sequence (P51617 whole entry): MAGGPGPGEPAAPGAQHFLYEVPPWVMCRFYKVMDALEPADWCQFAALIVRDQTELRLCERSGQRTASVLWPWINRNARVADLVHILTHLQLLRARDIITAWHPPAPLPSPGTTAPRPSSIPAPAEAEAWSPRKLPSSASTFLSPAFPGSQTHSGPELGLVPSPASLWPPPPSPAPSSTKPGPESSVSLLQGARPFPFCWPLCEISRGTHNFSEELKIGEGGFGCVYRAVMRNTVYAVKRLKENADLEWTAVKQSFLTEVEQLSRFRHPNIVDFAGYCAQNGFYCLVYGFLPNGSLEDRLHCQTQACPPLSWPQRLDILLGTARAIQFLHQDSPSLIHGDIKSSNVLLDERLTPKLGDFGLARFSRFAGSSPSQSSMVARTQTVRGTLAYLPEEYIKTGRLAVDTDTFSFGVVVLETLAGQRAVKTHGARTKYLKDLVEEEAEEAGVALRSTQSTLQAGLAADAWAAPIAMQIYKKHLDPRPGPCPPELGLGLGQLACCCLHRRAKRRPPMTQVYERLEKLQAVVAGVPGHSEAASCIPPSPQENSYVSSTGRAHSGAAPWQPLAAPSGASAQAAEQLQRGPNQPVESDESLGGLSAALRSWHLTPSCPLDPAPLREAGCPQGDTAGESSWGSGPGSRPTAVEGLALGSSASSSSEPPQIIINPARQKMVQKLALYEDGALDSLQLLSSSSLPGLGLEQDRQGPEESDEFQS
Calcium/calmodulin-dependent protein kinase type II subunit alpha, sequence (Q9UQM7 whole entry): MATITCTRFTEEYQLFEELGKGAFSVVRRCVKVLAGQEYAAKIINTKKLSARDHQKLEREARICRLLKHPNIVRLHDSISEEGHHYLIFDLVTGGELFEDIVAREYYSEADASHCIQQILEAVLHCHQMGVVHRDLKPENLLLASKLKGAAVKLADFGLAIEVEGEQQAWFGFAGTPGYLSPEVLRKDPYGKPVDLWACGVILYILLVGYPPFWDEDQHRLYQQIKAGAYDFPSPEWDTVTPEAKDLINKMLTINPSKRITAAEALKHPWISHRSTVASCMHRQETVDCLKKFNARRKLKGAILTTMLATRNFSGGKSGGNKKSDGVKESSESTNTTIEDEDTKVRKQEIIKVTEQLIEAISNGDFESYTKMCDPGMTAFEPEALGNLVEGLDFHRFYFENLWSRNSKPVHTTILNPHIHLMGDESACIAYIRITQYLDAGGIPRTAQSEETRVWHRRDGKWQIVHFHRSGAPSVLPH
Mitogen-activated protein kinase 1, sequence (P28482 whole entry): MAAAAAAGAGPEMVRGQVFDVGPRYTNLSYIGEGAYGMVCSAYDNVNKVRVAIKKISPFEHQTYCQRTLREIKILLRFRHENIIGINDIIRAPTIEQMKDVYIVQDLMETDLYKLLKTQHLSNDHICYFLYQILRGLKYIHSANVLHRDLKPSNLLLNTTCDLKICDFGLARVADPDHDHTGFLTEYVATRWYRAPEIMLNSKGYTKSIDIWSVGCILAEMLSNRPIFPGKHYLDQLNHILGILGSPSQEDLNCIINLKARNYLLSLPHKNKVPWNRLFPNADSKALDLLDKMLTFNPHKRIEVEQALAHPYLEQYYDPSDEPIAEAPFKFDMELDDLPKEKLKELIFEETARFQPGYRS
G protein-coupled receptor kinase 5, sequence (P34947 whole entry): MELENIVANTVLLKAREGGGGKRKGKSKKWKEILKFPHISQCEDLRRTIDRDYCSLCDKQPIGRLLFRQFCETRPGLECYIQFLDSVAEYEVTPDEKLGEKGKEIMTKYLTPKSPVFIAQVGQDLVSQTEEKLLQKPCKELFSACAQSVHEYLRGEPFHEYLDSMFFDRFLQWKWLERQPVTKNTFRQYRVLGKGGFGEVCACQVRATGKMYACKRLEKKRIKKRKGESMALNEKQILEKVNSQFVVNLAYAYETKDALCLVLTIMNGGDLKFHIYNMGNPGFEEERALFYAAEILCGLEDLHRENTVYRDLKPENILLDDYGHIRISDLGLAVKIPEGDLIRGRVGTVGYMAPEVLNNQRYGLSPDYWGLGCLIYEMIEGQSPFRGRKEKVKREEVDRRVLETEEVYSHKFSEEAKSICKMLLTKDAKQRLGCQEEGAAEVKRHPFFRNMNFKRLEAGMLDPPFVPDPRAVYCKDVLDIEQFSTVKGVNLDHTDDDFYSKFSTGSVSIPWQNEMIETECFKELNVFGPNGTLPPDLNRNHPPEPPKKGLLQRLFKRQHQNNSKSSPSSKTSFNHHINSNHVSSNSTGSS
PAS domain-containing serine/threonine-protein kinase, sequence (Q96RG2 whole entry, the tested form may be a part): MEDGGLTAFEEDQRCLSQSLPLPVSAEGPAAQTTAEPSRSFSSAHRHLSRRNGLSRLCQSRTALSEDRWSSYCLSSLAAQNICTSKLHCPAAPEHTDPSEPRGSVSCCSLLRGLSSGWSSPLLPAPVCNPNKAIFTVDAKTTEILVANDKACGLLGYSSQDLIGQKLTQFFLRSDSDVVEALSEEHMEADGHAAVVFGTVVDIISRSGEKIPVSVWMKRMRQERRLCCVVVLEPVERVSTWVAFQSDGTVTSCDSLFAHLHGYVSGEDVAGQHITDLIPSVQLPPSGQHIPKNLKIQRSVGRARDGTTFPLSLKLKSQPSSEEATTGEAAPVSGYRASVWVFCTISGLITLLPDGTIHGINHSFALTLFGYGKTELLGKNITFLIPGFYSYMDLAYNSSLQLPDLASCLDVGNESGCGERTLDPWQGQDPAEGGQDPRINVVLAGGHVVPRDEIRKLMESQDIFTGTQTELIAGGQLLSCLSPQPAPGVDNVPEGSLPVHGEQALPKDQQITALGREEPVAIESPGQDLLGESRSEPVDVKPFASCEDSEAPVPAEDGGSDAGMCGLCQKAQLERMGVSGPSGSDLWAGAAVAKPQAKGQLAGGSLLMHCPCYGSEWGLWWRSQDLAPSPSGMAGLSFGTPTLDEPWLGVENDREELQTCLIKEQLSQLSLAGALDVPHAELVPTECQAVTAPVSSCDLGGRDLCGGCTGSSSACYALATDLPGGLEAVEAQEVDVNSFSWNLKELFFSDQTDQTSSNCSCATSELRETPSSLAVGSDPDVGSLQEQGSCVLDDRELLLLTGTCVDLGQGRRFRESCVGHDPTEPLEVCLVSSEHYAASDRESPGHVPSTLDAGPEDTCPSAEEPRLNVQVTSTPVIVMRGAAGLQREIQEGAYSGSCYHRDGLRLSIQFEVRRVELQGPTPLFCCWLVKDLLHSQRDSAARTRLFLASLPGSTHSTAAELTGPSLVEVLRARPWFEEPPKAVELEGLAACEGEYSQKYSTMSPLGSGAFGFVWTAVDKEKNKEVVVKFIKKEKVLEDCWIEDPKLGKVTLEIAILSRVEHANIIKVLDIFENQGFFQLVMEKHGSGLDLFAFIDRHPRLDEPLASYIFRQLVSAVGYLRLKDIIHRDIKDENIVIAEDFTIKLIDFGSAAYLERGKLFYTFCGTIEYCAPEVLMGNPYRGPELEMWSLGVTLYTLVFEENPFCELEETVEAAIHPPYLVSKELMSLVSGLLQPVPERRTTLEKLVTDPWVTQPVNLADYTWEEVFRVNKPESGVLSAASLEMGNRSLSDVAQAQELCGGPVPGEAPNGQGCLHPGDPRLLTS
Mitogen-activated protein kinase 14, sequence (Q16539 whole entry, the tested form may be a part): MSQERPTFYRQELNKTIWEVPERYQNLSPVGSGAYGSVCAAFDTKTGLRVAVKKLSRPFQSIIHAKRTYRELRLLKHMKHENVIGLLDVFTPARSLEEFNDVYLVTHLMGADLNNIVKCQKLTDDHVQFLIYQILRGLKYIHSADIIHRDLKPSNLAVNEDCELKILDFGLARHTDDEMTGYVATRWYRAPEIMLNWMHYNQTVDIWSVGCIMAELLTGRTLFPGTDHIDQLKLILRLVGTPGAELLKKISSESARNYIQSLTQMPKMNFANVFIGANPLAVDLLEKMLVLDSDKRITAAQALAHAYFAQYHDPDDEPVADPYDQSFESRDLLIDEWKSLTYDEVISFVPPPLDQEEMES
Ribosomal protein S6 kinase alpha-1, sequence (Q15418 whole entry): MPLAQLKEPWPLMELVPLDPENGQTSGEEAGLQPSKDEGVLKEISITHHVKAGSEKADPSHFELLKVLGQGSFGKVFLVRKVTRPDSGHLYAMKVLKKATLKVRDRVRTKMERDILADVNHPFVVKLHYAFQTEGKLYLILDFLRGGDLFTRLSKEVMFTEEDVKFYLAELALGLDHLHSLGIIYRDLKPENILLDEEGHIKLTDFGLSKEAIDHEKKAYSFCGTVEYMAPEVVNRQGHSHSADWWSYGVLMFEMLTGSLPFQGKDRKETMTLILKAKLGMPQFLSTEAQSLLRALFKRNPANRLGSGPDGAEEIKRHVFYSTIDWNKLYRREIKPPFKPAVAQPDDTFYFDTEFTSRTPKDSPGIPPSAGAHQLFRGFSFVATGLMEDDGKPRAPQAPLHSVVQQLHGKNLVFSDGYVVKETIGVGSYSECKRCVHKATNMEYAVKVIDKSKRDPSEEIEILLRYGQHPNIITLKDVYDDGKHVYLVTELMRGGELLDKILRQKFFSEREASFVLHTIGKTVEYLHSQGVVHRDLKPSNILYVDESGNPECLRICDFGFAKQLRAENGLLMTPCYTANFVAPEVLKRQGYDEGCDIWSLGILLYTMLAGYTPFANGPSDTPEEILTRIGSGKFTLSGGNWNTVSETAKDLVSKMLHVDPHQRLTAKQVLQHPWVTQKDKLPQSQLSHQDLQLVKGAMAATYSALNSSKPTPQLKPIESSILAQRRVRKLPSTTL
Serine/threonine-protein kinase Nek7, sequence (Q8TDX7 whole entry): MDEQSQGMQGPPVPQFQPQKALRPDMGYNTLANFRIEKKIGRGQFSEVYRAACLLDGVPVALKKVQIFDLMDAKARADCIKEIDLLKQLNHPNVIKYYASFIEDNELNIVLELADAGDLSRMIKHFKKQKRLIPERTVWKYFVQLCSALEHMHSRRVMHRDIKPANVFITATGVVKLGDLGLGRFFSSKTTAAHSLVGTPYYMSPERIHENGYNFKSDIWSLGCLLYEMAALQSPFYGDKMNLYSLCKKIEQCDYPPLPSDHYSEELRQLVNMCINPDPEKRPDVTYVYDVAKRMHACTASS

With `O=C(c1ccc(F)c(F)c1Nc1ccc(I)cc1F)N1CC(O)([C@@H]2CCCCN2)C1` [COBIMETINIB] the IC50 [1] was > 10 µM, the IC50 (CDK6/cyclin D3) was > 10 µM and the IC50 (Casein kinase I) was > 10 µM. The IC50 [2] was > 10 µM, the IC50 [3] was > 10 µM and the IC50 [4] was > 10 µM. For the same molecule, the IC50 [5] was > 10 µM, the IC50 [6] was > 10 µM and the IC50 [7] was > 10 µM. For the same molecule, the IC50 [8] was > 10 µM, the IC50 [9] was > 10 µM and the IC50 [10] was > 10 µM. The IC50 [11] was > 10 µM, the IC50 [12] was > 10 µM and the inhibition in vivo at 10 mg/kg (DLD-1 [13]) was 49.5%. It also gave an inhibition in vivo at 5 mg/kg (A2058 [14]) of 12.7%, an inhibition in vivo at 2.5 mg/kg [15] of 97.5% and an inhibition in vivo at 10 mg/kg (NCI-H460) of 9%. The inhibition in vivo at 5 mg/kg (MIA PaCa-2) was 6%, the inhibition in vivo at 10 mg/kg (CWR22R) was 82.5% and the inhibition in vivo at 5 mg/kg (NCI-H69) was 21%. For the same molecule, the Activity [16] was 75%, the Activity (COLO-829) was 60% and the inhibition (A2058 [17]) was “Active”. For the same molecule, the inhibition in vivo at 10 mg/kg (DLD-1 [18]) was 18%, the inhibition in vivo at 15 mg/kg [19] was 122% and the Activity (888-mel) was “Active”. For the same molecule, the Activity (A2058 [20]) was “Active”.
